Measured values taken from ChEMBL document CHEMBL3797096, “Synthesis and in vitro evaluation of (R), (S) and (R/S)-2-hexyne-1,4-diol, a natural product produced by fungus Clitocybe catinus, and related analogs as potential anticancer agents” (Bioorg Med Chem Lett, 2016).
Activity calls are given as the source filed them. No cut-off for these calls is given here.

Tests used:
[1] = tested on: K562; assay: Cytotoxicity against human K562 cells assessed as cell death at 100 ug/ml after 72 hrs by MTT assay; assay type: functional
Procedure, shortened: (§1)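 Single-concentration colorimetric MTT screen of test compounds at a fixed final concentration. Incubation was 72 h, and the read-out was growth inhibition of the tumour cell lines. Values are given as means with standard deviations. Doxorubicin served as the positive control.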

[2] = tested on: MCF7; assay: Cytotoxicity against human MCF7 cells assessed as cell death at 100 ug/ml after 72 hrs by MTT assay; assay type: functional; procedure, shortened: as §1
[3] = tested on: RAW264.7; assay: Cytotoxicity against mouse RAW264.7 cells at 100 ug/ml after 72 hrs by MTT assay; assay type: cell-based; settings: raw264.7, 72 h
Procedure, shortened: (§2)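 Single-concentration screen of mouse cells at 100 µg/mL final concentration. Viability read by colorimetric MTT assay after 72 h of incubation; percent growth inhibition given as means (standard deviations); doxorubicin as positive control.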

[4] = Cytotoxicity against human Hep2 cells assessed as cell death at 100 ug/ml after 72 hrs by MTT assay; assay type: functional, HEp-2; procedure, shortened: as §1
[5] = tested on: J774.A1; assay: Cytotoxicity against mouse J774.A1 cells at 100 ug/ml after 72 hrs by MTT assay; assay type: cell-based; settings: j774.a1, 72 h; procedure, shortened: as §2
[6] = Cytotoxicity against human HL60 cells assessed as cell death at 100 ug/ml after 72 hrs by MTT assay; assay type: functional, HL-60; procedure, shortened: as §1
[7] = tested on: NCI-H292; assay: Cytotoxicity against human NCI-H292 cells assessed as cell death at 100 ug/ml after 72 hrs by MTT assay; assay type: functional; procedure, shortened: as §1
[8] = tested on: NCI-H292; assay: Cytotoxicity against human NCI-H292 cells after 72 hrs by MTT assay; assay type: functional, cell-based
Procedure, shortened: (§3)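 Colorimetric MTT assay on human tumour cells after 72 h of incubation; values expressed as means (standard deviations), with doxorubicin as positive control.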

[9] = tested on: HL-60; assay: Cytotoxicity against human HL60 cells after 72 hrs by MTT assay; assay type: functional, cell-based; procedure, shortened: as §3
[10] = tested on: HEp-2; assay: Cytotoxicity against human Hep2 cells after 72 hrs by MTT assay; assay type: functional, cell-based; procedure, shortened: as §3
[11] = tested on: MCF7; assay: Cytotoxicity against human MCF7 cells after 72 hrs by MTT assay; assay type: functional, cell-based; procedure, shortened: as §3
[12] = tested on: K562; assay: Cytotoxicity against human K562 cells after 72 hrs by MTT assay; assay type: functional, cell-based; procedure, shortened: as §3

CC(O)CC#CCO (stereo unspecified)
Activity [1]: 0%
Activity [2]: 0%
Activity [3]: 8.5%
Activity [4]: 14.8%
Activity [5]: 60.8%
Activity [6]: 11%
Activity [7]: 20.2%

CC(O)C#CC1(O)CCCCC1 (stereo unspecified)
Activity [1]: 16.7%
Activity [2]: 40.8%
Activity [3]: 4.2%
Activity [4]: 9.3%
Activity [5]: 57.5%
Activity [6]: 8.9%
Activity [7]: 6.6%

CC(C)C(O)C#CCCO (stereo unspecified)
Activity [1]: 0%
Activity [2]: 54.1%
Activity [3]: 17.8%
Activity [4]: 85.7%
Activity [5]: 30.4%
Activity [6]: 0%
Activity [7]: 49.9%

CC(C)C(O)C#CC(C)(C)O (stereo unspecified)
Activity [1]: 9.7%
Activity [2]: 40.7%
Activity [3]: 0%
Activity [4]: 0%
Activity [5]: 55.3%
Activity [6]: 7.3%
Activity [7]: 21.5%

CC(O)C#CC(O)(c1ccccc1)c1ccccc1 (stereo unspecified)
Activity [1]: 80%
Activity [2]: 27.3%
Activity [3]: 95%
Activity [4]: 84%
Activity [5]: 93.1%
Activity [6]: 96.1%
Activity [7]: 91%

CCC(O)C#CCCO (stereo unspecified)
Activity [1]: 0%
Activity [2]: 34.3%
Activity [3]: 6.1%
Activity [4]: 12.9%
Activity [5]: 42.6%
Activity [6]: 5.1%
Activity [7]: 15.5%

COc1cccc2c1C(=O)c1c(O)c3c(c(O)c1C2=O)C[C@@](O)(C(=O)CO)C[C@@H]3O[C@H]1C[C@H](N)[C@H](O)[C@H](C)O1 [DOXORUBICIN]
Activity [1]: 91.7%
Activity [2]: 74.8%
Activity [3]: 96.5%
Activity [4]: 79.4%
Activity [5]: 96%
Activity [6]: 92.9%
Activity [7]: 94.1%

CC[C@@H](O)C#CCO
Activity [1]: 40.9%
Activity [2]: 52.5%
Activity [3]: 9.6%
Activity [4]: 38.8%
Activity [5]: 0.2%
Activity [6]: 12.1%
Activity [7]: 55.7%

CC[C@H](O)C#CCO
Activity [1]: 27%
Activity [2]: 51.6%
Activity [3]: 19.5%
Activity [4]: 31.3%
Activity [5]: 1.7%
Activity [6]: 1.4%
Activity [7]: 85%

CCC(C)(O)C#CCO (stereo unspecified)
Activity [1]: 16%
Activity [2]: 27.2%
Activity [3]: 0%
Activity [4]: 0%
Activity [5]: 61.2%
Activity [6]: 13.3%
Activity [7]: 5%

CCC(O)C#CCO (stereo unspecified)
TGI [8]: Active
Activity [1]: 100%
TGI [9]: Active
Activity [2]: 100%
TGI [10]: Active
Activity [3]: 100%
Activity [4]: 100%
Activity [5]: 100%
Activity [6]: 100%
TGI [11]: Active
Activity [7]: 100%
TGI [12]: Active

CC(O)C#CCO (stereo unspecified)
TGI [8]: Active
Activity [1]: 100%
TGI [9]: Active
Activity [2]: 100%
TGI [10]: Active
Activity [3]: 100%
Activity [4]: 100%
Activity [5]: 100%
Activity [6]: 100%
TGI [11]: Active
Activity [7]: 100%
TGI [12]: Active

CC(O)CC#CCCO (stereo unspecified)
Activity [1]: 0%
Activity [2]: 69.5%
Activity [3]: 19.3%
Activity [4]: 84.1%
Activity [5]: 15.7%
Activity [6]: 9.6%
Activity [7]: 71.5%

CC(O)C#CCCO (stereo unspecified)
Activity [1]: 25.1%
Activity [2]: 17.8%
Activity [3]: 9.4%
Activity [4]: 2.2%
Activity [5]: 16.5%
Activity [6]: 0%
Activity [7]: 0.3%

CCCC(O)C#CCO (stereo unspecified)
TGI [8]: Active
Activity [1]: 100%
TGI [9]: Active
Activity [2]: 100%
TGI [10]: Active
Activity [3]: 100%
Activity [4]: 100%
Activity [5]: 100%
Activity [6]: 100%
TGI [11]: Active
Activity [7]: 100%
TGI [12]: Active

CC(C)C(O)C#CCO (stereo unspecified)
Activity [1]: 20.9%
Activity [2]: 28.7%
Activity [3]: 17.8%
Activity [4]: 42.7%
Activity [5]: 2%
Activity [6]: 0%
Activity [7]: 69.8%

CCCCCC(O)C#CCO (stereo unspecified)
TGI [8]: Active
Activity [1]: 100%
TGI [9]: Active
Activity [2]: 100%
TGI [10]: Active
Activity [3]: 100%
Activity [4]: 100%
Activity [5]: 100%
Activity [6]: 100%
TGI [11]: Active
Activity [7]: 100%
TGI [12]: Active

OCC#CC(O)c1ccccc1 (stereo unspecified)
Activity [1]: 3.8%
Activity [2]: 68.1%
Activity [3]: 16%
Activity [4]: 28.1%
Activity [5]: 17.1%
Activity [6]: 29.5%
Activity [7]: 86.9%
